From article PMC2834884 (Journal of immunology (Baltimore, Md. : 1950), 2009)
Read-outs that look alike come from different tables or passages of the source.

How the values were obtained:
[1] = tested on: C57BL/6J mice; test: Serum cytokine ELISA after i.v. injection of glycolipid; type: in vivo, mouse; conditions: 1 μg i.v.
Summary of the method: (§1)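 Glycolipid was dissolved at 100 μg/mL in DMSO, diluted in PBS, heated 56°C 10 min and vortexed. Glycolipid or vehicle was injected i.v. and mice bled at set times. Serum cytokines were quantified by sandwich ELISA with paired capture/detection mAbs.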

[2] = target: Vα14i/Vβ8.2 TCR of 1.2 Vα14i NKT cell hybridoma (Mus musculus, UniProt A0A0B4J1J9+A0A0G2JG46+A0A140T8N6+P11609); test: Equilibrium glycolipid/CD1d tetramer staining of 1.2 hybridoma; type: binding; conditions: glycolipid/CD1d tetramers
[3] = target: T1, CD1d (Mus musculus, UniProt P11609); test: Decay of glycolipids from CD1d measured by L317 binding; conditions: surface plasmon resonance, 25°C
T1 sequence (P11609 22-305 limits assumed): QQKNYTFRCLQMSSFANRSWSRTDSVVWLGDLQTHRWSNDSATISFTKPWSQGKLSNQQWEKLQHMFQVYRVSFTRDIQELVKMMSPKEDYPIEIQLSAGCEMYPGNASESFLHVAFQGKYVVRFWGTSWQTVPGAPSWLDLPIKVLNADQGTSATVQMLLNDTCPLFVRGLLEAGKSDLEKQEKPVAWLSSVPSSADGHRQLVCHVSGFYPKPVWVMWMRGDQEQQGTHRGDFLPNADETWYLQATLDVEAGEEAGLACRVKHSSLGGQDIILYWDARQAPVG
T1 sequence (P01887 21-119 partner): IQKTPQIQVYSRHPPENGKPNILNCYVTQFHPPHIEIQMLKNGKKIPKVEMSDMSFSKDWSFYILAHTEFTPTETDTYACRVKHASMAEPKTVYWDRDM
Summary of the method: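 His-tagged mouse CD1d pulsed overnight with each glycolipid, then captured on Ni-charged NTA sensor chip channels; complexes allowed to decay for varied times before a saturating dose of αGalCer/CD1d-specific mAb L317 was flowed over. Binding was measured by surface plasmon resonance at 25°C and normalized to maximum binding for each antigen.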

[4] = tested on: monoclonal antibody L317; test: L317 antibody binding to glycolipid/CD1d complexes; conditions: surface plasmon resonance
Summary of the method: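 Real-time binding of L317 to glycolipid-loaded CD1d was measured by surface plasmon resonance at 25°C. Kinetic parameters came from fitting specific sensorgrams.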

[5] = tested on: 1.2 Vα14i NKT hybridoma; test: ERK1/2 phosphorylation in Vα14i NKT hybridoma after glycolipid-pulsed APCs; type: cell-based, mouse; conditions: 1.2 hybridoma; for extent of ERK1/2 phosphorylation: A20-CD1d cells as APCs
Summary of the method: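 A20-CD1d cells (10^6/ml) were pulsed 2 h with glycolipid (DMSO stock diluted in PBS), washed cold, and mixed with hybridoma cells at 4:1 on ice, then pelleted and warmed to 37°C for timed intervals. Cells were fixed in 4% PFA, stained for Thy1.2, permeabilized in 90% methanol and stained for ppERK1/2. Flow cytometry was gated on Thy1.2+ cells with t = 0 as negative control. Values are % ppERK+ (glycolipid) minus % ppERK+ (vehicle).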

[6] = tested on: Vα14i NKT cells; test: Ex vivo activation of Vα14i NKT cells after i.v. glycolipid; type: in vivo, mouse; conditions: 1 μg i.v.; for Vα14i NKT cell activation (percentage producing IFNγ, IL-4 and TNF; CD69 and CD40L expression): two hours after injection
Summary of the method: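 Mice received glycolipid i.v. (DMSO stock diluted in PBS, heated 56°C 10 min). Spleens were taken at 2 h, mechanically dissociated, filtered and red cells lysed. Cells were stained with mAbs together with CD1d tetramer in PBS/10% FCS at 4°C for 45 min and analysed by flow cytometry.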

[7] = tested on: NK cells; test: NK cell trans-activation; type: in vivo, mouse; conditions: 1 μg i.v., 18 h after injection, liver and spleen
Summary of the method: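 Glycolipid (DMSO stock diluted in PBS) was given i.v. Liver was perfused via portal vein and mononuclear cells isolated at the 40/60% Percoll interface (900 g, 20 min); splenocytes were dissociated and red cells lysed. Cells were surface-stained at 4°C for 45 min, then permeabilized with Cytofix/Cytoperm for intracellular IFNγ staining and flow cytometry.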

[8] = tested on: splenic DC; test: Phenotype of splenic DC from glycolipid immunized mice; type: in vivo, mouse; conditions: 17.5 h and 44 h after immunization
[9] = target: T2, glycolipid/CD1d complexes on splenic APC (Mus musculus, UniProt P11609); type: in vivo; conditions: 1 μg i.v.
T2 sequence (P11609 22-336): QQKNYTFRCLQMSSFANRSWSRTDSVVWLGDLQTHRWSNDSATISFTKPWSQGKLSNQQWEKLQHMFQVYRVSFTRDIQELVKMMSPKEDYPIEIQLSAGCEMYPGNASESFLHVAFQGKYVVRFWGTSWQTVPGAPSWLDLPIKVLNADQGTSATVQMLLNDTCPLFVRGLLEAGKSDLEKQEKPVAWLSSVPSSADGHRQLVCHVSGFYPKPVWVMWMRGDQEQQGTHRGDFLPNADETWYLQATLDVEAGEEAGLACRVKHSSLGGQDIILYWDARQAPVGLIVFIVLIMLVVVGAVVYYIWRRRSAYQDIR
T2 sequence (P01887 21-119 partner): T1 sequence (P01887 21-119 partner)
Summary of the method: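 At set times after i.v. immunization, spleens were collagenase D-digested at 37°C, treated with 5 mM EDTA for 5 min and strained. Cells were split into CD11c-enriched and depleted fractions with anti-CD11c magnetic beads. A dose range of each fraction was cultured with 1.2 hybridoma cells (2 × 10^5/well) without added antigen. Supernatant IL-2 was measured by sandwich ELISA.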

[10] = tested on: CD40−/− mice; test: Serum IFNγ in CD40-deficient mice; type: in vivo, mouse; conditions: 1 μg i.v., serum at 6 h and 24 h, versus C57BL/6
Summary of the method: as §1

[11] = APC harvested 1.5 h after immunization

Row | t1/2 (dissociation of glycolipid from CD1d) ([3]; listed as CD1d/αGalCer) [h] | stability of complexes with CD1d in vivo ([9]; functional bioassay) | SMILES | serum IFNγ level [1] | serum IL-4 level [1] | tetramer binding to 1.2 hybridoma cells [2] | t1/2 (dissociation of glycolipid from CD1d) [3] [h] | t1/2 (dissociation of glycolipid from CD1d) ([3]; listed as CD1d/OCH) [h] | affinity of L317 for glycolipid bound to CD1d [4] | extent of ERK1/2 phosphorylation [5] | ERK1/2 phosphorylation ([5]; BMDCs or splenic B cells as APCs) | CD40L expression on Vα14i NKT cells ([6]; 2 h after injection, spleen) | Vα14i NKT cell activation (percentage producing IFNγ, IL-4 and TNF; CD69 and CD40L expression) [6] | IFNγ production by NK cells (trans-activation) [7] | increased expression of CD80, CD86 and CD1d in splenic DC [8] | IL-2 release by 1.2 hybridoma with APC from immunized mice [9, 11] | IL-2 release by 1.2 hybridoma with APC from immunized mice ([9]; APC harvested 17.5 h and 44 h after immunization) | IFNγ levels in CD40-deficient mice [10]
1 |  |  | CCCCCCCCCCCCCCCCCCCCCCCC(=O)N[C@@H](COC1OC(CO)C(O)C(O)C1O)[C@H](O)[C@H](O)CCCCC (some centres unmarked) [OCH] | relatively low levels of IFNγ | high levels of IL-4, equivalent to αGalCer | barely able to bind | 1.09 | 1.09 ± 0.63 | weaker | indistinguishable | induced fewer 1.2 cells to phosphorylate ERK1/2 than αGalCer | induced more CD40L than C-glycoside | less potent than αGalCer | Impaired NK cell trans-activation | to the same extent as αGalCer | higher production of IL-2 than C-glycoside | considerably reduced compared to αGalCer and C-glycoside | 
2 | 5.043 ± 2.207 | much more stable in vivo than OCH | CCCCCCCCCCCCCCCCCCCCCCCCCC(=O)N[C@@H](CO[C@H]1O[C@H](CO)[C@H](O)[C@H](O)[C@H]1O)[C@H](O)[C@H](O)CCCCCCCCCCCCCC [αGalCer, α-galactosyl ceramide] |  |  |  | 5.043 |  | highest | dose-dependent increase in ppERK |  |  | highest percentage | highest percentage of IFNγ-expressing NK cells |  | best response |  | strongly reduced
